Measured values published in ChEMBL document CHEMBL4732250, “Investigations on substituted (2-aminothiazol-5-yl)(imidazo[1,2-a]pyridin-3-yl)methanones for the treatment of Alzheimer's disease” (Bioorg Med Chem, 2021).
The source made the active and inactive calls. The calls are words filed in the database; no cut-off is given here.

Key:
Rattus norvegicus [1] = assay: Antiinflammatory activity in Sprague-Dawley rat acute model of carrageenan-induced paw edema assessed as inhibition of rat paw edema at 50 mg/kg, po pre treated for 1 hr followed by carrageenan-stimulation and measured after 3 hrs by plethysmometeric method relative to control; format: functional; conditions: time 4 hrs
Method in brief: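 SD rats of either sex, 150–200 g, n = 6, dosed orally in 0.2% agar suspension. After 1 h, 0.1 mL 1% carrageenan in saline injected into the left hind sub-plantar paw. Paw volume measured by mercury plethysmometer before and 3 h after injection. % edema inhibition calculated. Mean ± SEM.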

Rattus norvegicus [2] = assay: Antiinflammatory activity in Sprague-Dawley rat chronic model of formalin-induced paw edema assessed as inhibition of rat paw edema at 50 mg/kg, po pre treated for 1 hr followed by formalin-stimulation and measured after 4 days by plethysmometeric method relative to control; format: functional; conditions: 96 h, time 4 day
Method in brief: (§1)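 Chronic paw edema. Oral pre-dose in 0.2% agar; after 1 h, 0.1 mL 2% formalin in saline injected into the left hind sub-plantar paw, repeated on 5 consecutive days. Paw volume by plethysmometer. % inhibition of edema size relative to disease control, days 1–5. n = 6, mean ± SEM, one-way ANOVA with Tukey's test.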

Rattus norvegicus [3] = assay: Antiinflammatory activity in Sprague-Dawley rat chronic model of formalin-induced paw edema assessed as inhibition of rat paw edema at 50 mg/kg, po pre treated for 1 hr followed by formalin-stimulation and measured after 1 day by plethysmometeric method relative to control; format: functional; conditions: 24 h; method in brief: as §1
Rattus norvegicus [4] = assay: Antiinflammatory activity in Sprague-Dawley rat chronic model of formalin-induced paw edema assessed as inhibition of rat paw edema at 50 mg/kg, po pre treated for 1 hr followed by formalin-stimulation and measured after 5 day by plethysmometeric method relative to control; format: functional; conditions: 120 h; method in brief: as §1
Rattus norvegicus [5] = assay: Antiinflammatory activity in Sprague-Dawley rat chronic model of formalin-induced paw edema assessed as inhibition of rat paw edema at 50 mg/kg, po pre treated for 1 hr followed by formalin-stimulation and measured after 3 days by plethysmometeric method relative to control; format: functional; conditions: 72 h, time 3 day; method in brief: as §1
Rattus norvegicus [6] = assay: Antiinflammatory activity in Sprague-Dawley rat chronic model of formalin-induced paw edema assessed as inhibition of rat paw edema at 50 mg/kg, po pre treated for 1 hr followed by formalin-stimulation and measured after 2 days by plethysmometeric method relative to control; format: functional; conditions: 48 h, time 2 day; method in brief: as §1
Rattus norvegicus [7] = assay: Antialzheimer activity against AlCl3-induced Sprague-Dawley rat assessed as change in brain SODactivity at 50 mg/kg, po after 28 days; format: functional, organism-based; conditions: time 28.0 day
Method in brief: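 Brain SOD activity. Rats were dosed orally for 28 days in 0.2% agar suspension, each followed by AlCl3 4.2 mg/kg i.p. Brains were taken on day 29, washed in saline and homogenized in chilled 50 mM Tris pH 8.2. Triton X-100 treatment at 4 °C, 30 min, then centrifugation. Pyrogallol was added and A420 read at 0 and 9 min, per gram fresh tissue. n = 6.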

[8] = Toxicity in AlCl3-induced Sprague-Dawley rat assessed as focal erosions in intestine at 50 mg/kg, po after 28 days by H and E staining based microscopic method; format: organism-based; conditions: in vivo, 672 h, time 28 day
Method in brief: (§2)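 Gastrointestinal damage in AlCl3-model rats, 28 days of oral dosing. Stomach and intestines were washed in cold PBS 0.01 M pH 7.4 and fixed 24 h in 10% neutral buffered formalin. After a 70% ethanol wash, haemorrhagic damage was measured by digital vernier caliper for the lesion index. HE-stained sections examined microscopically.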

[9] = Toxicity in AlCl3-induced Sprague-Dawley rat assessed as reduction in serum albumin level at 50 mg/kg, po after 28 days by automated analyser; format: organism-based; conditions: in vivo, 672 h, time 28 day
Method in brief: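 Under isoflurane, retro-orbital blood was collected into non-heparinized tubes after the 28-day AlCl3 model with oral dosing. Serum % albumin and total protein were measured on an automated clinical chemistry analyser.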

[10] = Toxicity in AlCl3-induced Sprague-Dawley rat assessed as reduction in HGB level at 50 mg/kg, po after 28 days by automated haematology analyser; format: organism-based; conditions: in vivo, 672 h, time 28 day
Method in brief: (§3)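 On day 29 of the AlCl3 model (28 days of oral dosing), blood was drawn from the retro-orbital sinus under isoflurane into heparinized tubes. Haemoglobin and haematocrit were measured on a haematology analyser.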

Rattus norvegicus [11] = assay: Antialzheimer activity against AlCl3-induced Sprague-Dawley rat assessed as improved in learning memory by measuring suppression of CAR at 50 mg/kg, po for 7 to 28 days by pole test; format: functional, organism-based; conditions: time 7-28 day
Method in brief: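 Cook's pole-climbing apparatus used for conditioned avoidance response with foot shock, in acquisition and test sessions. Rats received oral dosing in 0.2% agar plus AlCl3 4.2 mg/kg i.p. daily for 28 days. CAR was recorded on days 7, 14, 21 and 28. n = 6 per group.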

Rattus norvegicus [12] = assay: Antialzheimer activity against AlCl3-induced Sprague-Dawley rat assessed as reduction in hippocampal neuronal degeneration at 50 mg/kg, po after 28 days by H and E staining based microscopic method; format: functional, organism-based; conditions: time 28.0 day
Method in brief: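 Hippocampal neuronal degeneration. After 28 days of oral dosing in 0.2% agar with daily AlCl3 4.2 mg/kg i.p., brain sections were HE-stained and hippocampal regions examined at 100X.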

[13] = Toxicity in AlCl3-induced Sprague-Dawley rat assessed as intestine lesion at 50 mg/kg, po after 28 days by H and E staining based microscopic method; format: organism-based; conditions: in vivo, 672 h, time 28 day; method in brief: as §2
[14] = Toxicity in AlCl3-induced Sprague-Dawley rat assessed as reduction in HCT level at 50 mg/kg, po after 28 days by automated haematology analyser; format: organism-based; conditions: in vivo, 672 h, time 28 day; method in brief: as §3
Rattus norvegicus [15] = assay: Antialzheimer activity against AlCl3-induced Sprague-Dawley rat assessed as reduction in brain LPO activity at 50 mg/kg, po after 28 days by UV-VIS spectrophotometric method; format: functional, organism-based; conditions: time 28.0 day
Method in brief: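 Brain LPO as MDA by the TBA reaction. AlCl3 model: oral dosing in 0.2% agar for 28 days plus AlCl3 4.2 mg/kg i.p. daily. Day-29 brains were homogenized in HBSS pH 7.4 and the pellet resuspended. Reaction with SDS, acetic acid pH 3.5 and TBA at 95 °C for 1 h, then n-butanol:pyridine extraction. Read at 532 nm, extinction coefficient applied, per gram organ. n = 6.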

[16] = Toxicity in AlCl3-induced Sprague-Dawley rat assessed as stomach lesion at 50 mg/kg, po after 28 days by H and E staining based microscopic method; format: organism-based; conditions: in vivo, 672 h, time 28 day; method in brief: as §2
[17] = Toxicity in AlCl3-induced Sprague-Dawley rat assessed as focal erosions in stomach at 50 mg/kg, po after 28 days by H and E staining based microscopic method; format: organism-based; conditions: in vivo, 672 h, time 28 day; method in brief: as §2
Rattus norvegicus [18] = assay: Antialzheimer activity against AlCl3-induced Sprague-Dawley rat assessed as improved in spatial working memory at 50 mg/kg, po for 7 to 28 days by elevated plus maze test; format: functional, organism-based; conditions: time 7-28 day
Rattus norvegicus [19] = assay: Antialzheimer activity against AlCl3-induced Sprague-Dawley rat assessed as reduction in plaque formation in the cortex region at 50 mg/kg, po after 28 days by congo red staining based microscopic method; format: functional, organism-based; conditions: time 28.0 day
Method in brief: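 Cortical amyloid plaques in Congo red-stained brain sections viewed at 100X. Rats had 28 days of oral dosing in 0.2% agar plus AlCl3 4.2 mg/kg i.p.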

Rattus norvegicus [20] = assay: Antialzheimer activity against AlCl3-induced Sprague-Dawley rat assessed as improved in working memory at 50 mg/kg, po for 7 to 28 days by Y maze test; format: functional, organism-based; conditions: time 7-28 day
Method in brief: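 Y-maze: rats trained for 5 consecutive days. Arm entries recorded; SAP = total entries minus two; % alteration = actual ÷ maximum alteration × 100. Assessed on days 7, 14, 21 and 28 of daily oral dosing in 0.2% agar plus AlCl3 4.2 mg/kg i.p. n = 6, two-way ANOVA with Tukey's test.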

Rattus norvegicus [21] = assay: Antiinflammatory activity in Sprague-Dawley rat acute model of carrageenan-induced paw edema assessed as inhibition of rat paw edema at 50 mg/kg, po pre treated for 1 hr followed by carrageenan-stimulation and measured after 3 hrs by plethysmometeric method relative to control
Rattus norvegicus [22] = assay: Antiinflammatory activity in Sprague-Dawley rat chronic model of formalin-induced paw edema assessed as inhibition of rat paw edema at 50 mg/kg, po pre treated for 1 hr followed by formalin-stimulation and measured after 5 days by plethysmometeric method relative to control; format: functional; conditions: 120 h, time 5 day; method in brief: as §1

## Nc1nc(-c2ccccc2)c(C(=O)c2cnc3ccccn23)s1
Rattus norvegicus [1]
  inhibition in vivo at 50 mg/kg: 40%

## Cc1nc(N)sc1C(=O)c1cnc2c(C)cccn12
Rattus norvegicus [1]
  inhibition in vivo at 50 mg/kg: 45%

## Cc1ccn2c(C(=O)c3cnc(N)s3)cnc2c1
Rattus norvegicus [2]
  inhibition in vivo at 50 mg/kg: 23%
Rattus norvegicus [3]
  inhibition in vivo at 50 mg/kg: 30%
Rattus norvegicus [1]
  inhibition in vivo at 50 mg/kg: 77%
Rattus norvegicus [4]
  inhibition in vivo at 50 mg/kg: 18%
Rattus norvegicus [5]
  inhibition in vivo at 50 mg/kg: 36%
Rattus norvegicus [6]
  inhibition in vivo at 50 mg/kg: 24%

## Cc1ccc2ncc(C(=O)c3sc(N)nc3-c3ccccc3)n2c1
Rattus norvegicus [1]
  inhibition in vivo at 50 mg/kg: 77%

## Cc1ccn2c(C(=O)c3sc(N)nc3N(C)C)cnc2c1
Rattus norvegicus [7]
  Activity: Active
[8]
  Activity: Non-Toxic
[9]
  Activity: Non-Toxic
[10]
  Activity: Non-Toxic
Rattus norvegicus [11]
  Activity: Active
Rattus norvegicus [12]
  Activity: Active
Rattus norvegicus [2]
  inhibition in vivo at 50 mg/kg: 60%
[13]
  Activity: Non-Toxic
[14]
  Activity: Non-Toxic
Rattus norvegicus [3]
  inhibition in vivo at 50 mg/kg: 58%
Rattus norvegicus [15]
  Activity: Active
Rattus norvegicus [1]
  inhibition in vivo at 50 mg/kg: 85%
[16]
  Activity: Non-Toxic
Rattus norvegicus [4]
  inhibition in vivo at 50 mg/kg: 63%
Rattus norvegicus [5]
  inhibition in vivo at 50 mg/kg: 65%
Rattus norvegicus [6]
  inhibition in vivo at 50 mg/kg: 67%
[17]
  Activity: Non-Toxic
Rattus norvegicus [18]
  Activity: Active
Rattus norvegicus [19]
  Activity: Active
Rattus norvegicus [20]
  Activity: Active

## Cc1cccn2c(C(=O)c3sc(N)nc3N(C)C)cnc12
Rattus norvegicus [2]
  inhibition in vivo at 50 mg/kg: 54%
Rattus norvegicus [3]
  inhibition in vivo at 50 mg/kg: 55%
Rattus norvegicus [1]
  inhibition in vivo at 50 mg/kg: 81%
Rattus norvegicus [4]
  inhibition in vivo at 50 mg/kg: 54%
Rattus norvegicus [5]
  inhibition in vivo at 50 mg/kg: 56%
Rattus norvegicus [6]
  inhibition in vivo at 50 mg/kg: 56%

## Cc1ccc2ncc(C(=O)c3sc(N)nc3N(C)C)n2c1
Rattus norvegicus [1]
  inhibition in vivo at 50 mg/kg: 23%

## Cc1ccn2c(C(=O)c3cnc4ccccn34)cnc2c1
Rattus norvegicus [21]
  inhibition in vivo at 50 mg/kg: 67%
Rattus norvegicus [22]
  inhibition in vivo at 50 mg/kg: 61%

## Nc1ncc(C(=O)c2cnc3ccccn23)s1
Rattus norvegicus [1]
  inhibition in vivo at 50 mg/kg: 33%

## Cc1ccn2c(C(=O)c3sc(N)nc3C)cnc2c1
Rattus norvegicus [1]
  inhibition in vivo at 50 mg/kg: 66%
